According to paper PMC3461162 (British Journal of Cancer, 2012):

Assay: Phase I dose-escalation safety and tolerability: adverse events, DLTs, MTD
Format: in vivo, human
Outline: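 Multicentre, open-label, dose-escalation study. A single oral dose on day 1 was followed one week later by continuous twice-daily dosing, starting at 10 mg. The first three cohorts got solution, later cohorts tablets. AEs were graded by CTC v3.0 from consent to 30 days after stopping. DLT: a CTC grade 3 AE, or a laboratory abnormality with clinical signs, within 42 days (extended from 35). MTD: last dose below the non-tolerated dose.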

[1] = 10 mg BID solution (n=5), CTCAE grade 1–2
[2] = 10 mg BID solution (n=5), CTCAE grade ⩾3
[3] = 20 mg BID solution (n=3), CTCAE grade 1–2
[4] = 20 mg BID solution (n=3), CTCAE grade ⩾3
[5] = 40 mg BID solution (n=6), CTCAE grade 1–2
[6] = 40 mg BID solution (n=6), CTCAE grade ⩾3
[7] = 40 mg BID tablet (n=7), CTCAE grade 1–2
[8] = 40 mg BID tablet (n=7), CTCAE grade ⩾3
[9] = 60 mg BID tablet (n=7), CTCAE grade 1–2
[10] = 60 mg BID tablet (n=7), CTCAE grade ⩾3

Compound: COc1ccc(-c2ccc3c(N4CCOC[C@@H]4C)nc(N4CCOC[C@@H]4C)nc3n2)cc1CO [AZD8055]
- Fatigue: patients with AZD8055-related AE, n (%) [1]: 1 (20) %
- Hyperglycaemia: patients with AZD8055-related AE, n (%) [1]: 0%
- Increased ALT: patients with AZD8055-related AE, n (%) [1]: 1 (20) %
- Increased AST: patients with AZD8055-related AE, n (%) [1]: 1 (20) %
- Increased GGT: patients with AZD8055-related AE, n (%) [1]: 0%
- Nausea: patients with AZD8055-related AE, n (%) [1]: 2 (40) %
- Stomatitis: patients with AZD8055-related AE, n (%) [1]: 0%
- Fatigue: patients with AZD8055-related AE, n (%) [2]: 0%
- Hyperglycaemia: patients with AZD8055-related AE, n (%) [2]: 0%
- Increased ALT: patients with AZD8055-related AE, n (%) [2]: 0%
- Increased AST: patients with AZD8055-related AE, n (%) [2]: 0%
- Increased GGT: patients with AZD8055-related AE, n (%) [2]: 0%
- Nausea: patients with AZD8055-related AE, n (%) [2]: 0%
- Stomatitis: patients with AZD8055-related AE, n (%) [2]: 0%
- Fatigue: patients with AZD8055-related AE, n (%) [3]: 0%
- Hyperglycaemia: patients with AZD8055-related AE, n (%) [3]: 0%
- Increased ALT: patients with AZD8055-related AE, n (%) [3]: 0%
- Increased AST: patients with AZD8055-related AE, n (%) [3]: 0%
- Increased GGT: patients with AZD8055-related AE, n (%) [3]: 0%
- Nausea: patients with AZD8055-related AE, n (%) [3]: 1 (33) %
- Stomatitis: patients with AZD8055-related AE, n (%) [3]: 1 (33) %
- Fatigue: patients with AZD8055-related AE, n (%) [4]: 0%
- Hyperglycaemia: patients with AZD8055-related AE, n (%) [4]: 0%
- Increased ALT: patients with AZD8055-related AE, n (%) [4]: 1 (33) %
- Increased AST: patients with AZD8055-related AE, n (%) [4]: 1 (33) %
- Increased GGT: patients with AZD8055-related AE, n (%) [4]: 0%
- Nausea: patients with AZD8055-related AE, n (%) [4]: 0%
- Stomatitis: patients with AZD8055-related AE, n (%) [4]: 0%
- Patients with DLT (grade 3 rise in transaminases) (40 mg BID solution): 1
- Fatigue: patients with AZD8055-related AE, n (%) [5]: 2 (33) %
- Hyperglycaemia: patients with AZD8055-related AE, n (%) [5]: 0%
- Increased ALT: patients with AZD8055-related AE, n (%) [5]: 0%
- Increased AST: patients with AZD8055-related AE, n (%) [5]: 0%
- Increased GGT: patients with AZD8055-related AE, n (%) [5]: 1 (17) %
- Nausea: patients with AZD8055-related AE, n (%) [5]: 0%
- Stomatitis: patients with AZD8055-related AE, n (%) [5]: 1 (17) %
- Fatigue: patients with AZD8055-related AE, n (%) [6]: 0%
- Hyperglycaemia: patients with AZD8055-related AE, n (%) [6]: 0%
- Increased ALT: patients with AZD8055-related AE, n (%) [6]: 1 (17) %
- Increased AST: patients with AZD8055-related AE, n (%) [6]: 1 (17) %
- Increased GGT: patients with AZD8055-related AE, n (%) [6]: 0%
- Nausea: patients with AZD8055-related AE, n (%) [6]: 0%
- Stomatitis: patients with AZD8055-related AE, n (%) [6]: 0%
- Fatigue: patients with AZD8055-related AE, n (%) [7]: 1 (14) %
- Hyperglycaemia: patients with AZD8055-related AE, n (%) [7]: 1 (14) %
- Increased ALT: patients with AZD8055-related AE, n (%) [7]: 0%
- Increased AST: patients with AZD8055-related AE, n (%) [7]: 0%
- Increased GGT: patients with AZD8055-related AE, n (%) [7]: 0%
- Nausea: patients with AZD8055-related AE, n (%) [7]: 1 (14) %
- Stomatitis: patients with AZD8055-related AE, n (%) [7]: 0%
- Fatigue: patients with AZD8055-related AE, n (%) [8]: 0%
- Hyperglycaemia: patients with AZD8055-related AE, n (%) [8]: 0%
- Increased ALT: patients with AZD8055-related AE, n (%) [8]: 1 (14) %
- Increased AST: patients with AZD8055-related AE, n (%) [8]: 0%
- Increased GGT: patients with AZD8055-related AE, n (%) [8]: 0%
- Nausea: patients with AZD8055-related AE, n (%) [8]: 0%
- Stomatitis: patients with AZD8055-related AE, n (%) [8]: 0%
- Fatigue: patients with AZD8055-related AE, n (%) [9]: 1 (14) %
- Hyperglycaemia: patients with AZD8055-related AE, n (%) [9]: 0%
- Increased ALT: patients with AZD8055-related AE, n (%) [9]: 1 (14) %
- Increased AST: patients with AZD8055-related AE, n (%) [9]: 1 (14) %
- Increased GGT: patients with AZD8055-related AE, n (%) [9]: 1 (14) %
- Nausea: patients with AZD8055-related AE, n (%) [9]: 0%
- Stomatitis: patients with AZD8055-related AE, n (%) [9]: 0%
- Fatigue: patients with AZD8055-related AE, n (%) [10]: 0%
- Hyperglycaemia: patients with AZD8055-related AE, n (%) [10]: 0%
- Increased ALT: patients with AZD8055-related AE, n (%) [10]: 0%
- Increased AST: patients with AZD8055-related AE, n (%) [10]: 1 (14) %
- Increased GGT: patients with AZD8055-related AE, n (%) [10]: 1 (14) %
- Nausea: patients with AZD8055-related AE, n (%) [10]: 0%
